≈ marks a conversion by molar mass, not a printed value.
How the values were obtained:
Aspergillus fumigatus [1] = assay: microbe, parasite or virus in culture; assay type: functional
Candida albicans [2] = assay: microbe, parasite or virus in culture; assay type: functional
Trichophyton rubrum [3] = assay: (§1) In vitro antifungal activity against Trichophyton rubrum CM1447; assay type: functional
Candida albicans [4] = assay: In vitro antifungal activity against Candida albicans 4711E; assay type: functional
Outline: (§2)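 Yeast broth microdilution per NCCLS M27-A, with 2-fold drug dilutions from 0.001 to 128 µg/mL. The inoculum was adjusted spectrophotometrically, giving a final ~10^4 cells/mL. Plates were incubated for 24 h at 35 °C, static and humid, then shaken and read visually and at 450 nm. MIC = lowest concentration preventing discernible growth (~90% reduction vs drug-free wells).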

Candida parapsilosis [5] = assay: microbe, parasite or virus in culture; assay type: functional; details: Lodderomyces parapsilosis
Candida parapsilosis [6] = assay: In vitro antifungal activity against Candida parapsilosis 2372E; assay type: functional; details: Lodderomyces parapsilosis
Outline: as §2

Aspergillus flavus [7] = assay: (§3) In vitro antifungal activity against Aspergillus flavus CM74; assay type: functional
Nakaseomyces glabratus [8] = assay: In vitro antifungal activity against Candida glabrata 2375E; assay type: functional
Nakaseomyces glabratus [9] = assay: microbe, parasite or virus in culture; assay type: functional
Trichophyton benhamiae [10] = assay: (§4) In vitro antifungal activity against Trichophyton mentagrophytes CM84; assay type: functional, Arthroderma benhamiae
Aspergillus flavus [11] = assay: as §3; assay type: functional; remark: listed apart in the source
Outline: (§5)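 Broth microdilution in RPMI-2% glucose following NCCLS M38-P. Conidia came from Sabouraud dextrose agar slants grown at 27 °C. They were harvested in saline with 0.1% Tween 80, gauze-filtered, counted by hemocytometer and stored at -70 °C. The final inoculum was ~10^4 conidia/mL, with 2-fold drug dilutions from 0.25 to 128 µg/mL. Plates were incubated at 35 °C and read by mirror once control growth was visible. MIC = lowest concentration with no visible growth.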

Aspergillus fumigatus [12] = assay: In vitro antifungal activity against Aspergillus fumigatus 48238E; assay type: functional
Outline: as §5

Trichophyton rubrum [13] = assay: as §1; assay type: functional; remark: listed apart in the source
Outline: as §5

Trichophyton benhamiae [14] = assay: as §4; assay type: functional, Arthroderma benhamiae; remark: listed apart in the source
Outline: as §5

Compound	MIC (Aspergillus fumigatus [1]) [µg/mL]	MIC (Candida albicans [2]) [µg/mL]	MIC (Trichophyton rubrum [3]) [µg/mL]	MFC (Candida albicans [4]) [µg/mL]	MIC (Candida parapsilosis [5]) [µg/mL]	MFC (Candida parapsilosis [6]) [µg/mL]	MIC (Aspergillus flavus [7]) [µg/mL]	MFC (Nakaseomyces glabratus [8]) [µg/mL]	MIC (Nakaseomyces glabratus [9]) [µg/mL]	MIC (Trichophyton benhamiae [10]) [µg/mL]	MFC (Aspergillus flavus [11]) [µg/mL]	MFC (Aspergillus fumigatus [12]) [µg/mL]	MFC (Trichophyton rubrum [13]) [µg/mL]	MFC (Trichophyton benhamiae [14]) [µg/mL]
Cl.Clc1ccc(/C=N/OC(Cn2ccnc2)c2ccc(Cl)cc2Cl)c(Cl)c1 (stereo not given)	64	> 128	–	–	–	–	–	–	–	–	–	–	–	–
Clc1ccc(CO/N=C(\Cn2ccnc2)c2ccc(Cl)cc2Cl)c(Cl)c1 [OXICONAZOLE]	2 (≈ 4.66 µM)	0.03 (≈ 0.0699 µM)	2 (≈ 4.66 µM)	64 (≈ 149 µM)	0.008 (≈ 0.0186 µM)	4 (≈ 9.32 µM)	2 (≈ 4.66 µM)	0.25 (≈ 0.583 µM)	0.01 (≈ 0.0233 µM)	2 (≈ 4.66 µM)	2 (≈ 4.66 µM)	2 (≈ 4.66 µM)	2 (≈ 4.66 µM)	4 (≈ 9.32 µM)
C/C(=N\OC(Cn1ccnc1)c1ccc(Cl)cc1Cl)c1ccc(Cl)cc1Cl (stereo not given)	8 (≈ 18.1 µM)	4 (≈ 9.03 µM)	8 (≈ 18.1 µM)	8 (≈ 18.1 µM)	1 (≈ 2.26 µM)	16 (≈ 36.1 µM)	32 (≈ 72.2 µM)	2 (≈ 4.51 µM)	0.5 (≈ 1.13 µM)	8 (≈ 18.1 µM)	32 (≈ 72.2 µM)	8 (≈ 18.1 µM)	8 (≈ 18.1 µM)	8 (≈ 18.1 µM)
C/C(=N\OC(Cn1ccnc1)c1ccc(F)cc1F)c1ccc(OCCN2CCOCC2)cc1 (stereo not given)	16 (≈ 34 µM)	8 (≈ 17 µM)	4 (≈ 8.5 µM)	32 (≈ 68 µM)	0.03 (≈ 0.0638 µM)	2 (≈ 4.25 µM)	16 (≈ 34 µM)	4 (≈ 8.5 µM)	0.25 (≈ 0.531 µM)	2 (≈ 4.25 µM)	32 (≈ 68 µM)	16 (≈ 34 µM)	4 (≈ 8.5 µM)	4 (≈ 8.5 µM)
Cl.Fc1ccc(C(Cn2ccnc2)O/N=C/c2c(F)cccc2F)c(F)c1 (stereo not given)	32	32	–	–	–	–	–	–	–	–	–	–	–	–
CCC/C(=N\OC(Cn1ccnc1)c1ccc(Cl)cc1Cl)c1ccc(Cl)cc1Cl (stereo not given)	> 128	> 128	–	–	–	–	–	–	–	–	–	–	–	–
C/C(=N\OC(Cn1ccnc1)c1ccc(F)cc1F)c1ccc(F)cc1 (stereo not given)	16 (≈ 44.5 µM)	64 (≈ 178 µM)	–	–	–	–	–	–	–	–	–	–	–	–
Fc1ccc(/C(Cn2ccnc2)=N/OC(Cn2ccnc2)c2ccc(F)cc2F)c(F)c1 (stereo not given)	> 128	2 (≈ 4.51 µM)	64 (≈ 144 µM)	> 128	8 (≈ 18 µM)	128 (≈ 289 µM)	> 128	16 (≈ 36.1 µM)	4 (≈ 9.02 µM)	64 (≈ 144 µM)	> 128	> 128	64 (≈ 144 µM)	> 128
C/C(=N\OC(Cn1ccnc1)c1ccc(F)cc1F)c1c(F)cccc1F (stereo not given)	16 (≈ 42.4 µM)	32 (≈ 84.8 µM)	4 (≈ 10.6 µM)	32 (≈ 84.8 µM)	0.25 (≈ 0.663 µM)	16 (≈ 42.4 µM)	32 (≈ 84.8 µM)	1 (≈ 2.65 µM)	0.03 (≈ 0.0795 µM)	2 (≈ 5.3 µM)	64 (≈ 170 µM)	32 (≈ 84.8 µM)	8 (≈ 21.2 µM)	2 (≈ 5.3 µM)
C/C(=N\OC(Cn1ccnc1)c1ccc(F)cc1F)c1cc(F)ccc1F (stereo not given)	4 (≈ 10.6 µM)	8 (≈ 21.2 µM)	1 (≈ 2.65 µM)	32 (≈ 84.8 µM)	2 (≈ 5.3 µM)	64 (≈ 170 µM)	8 (≈ 21.2 µM)	1 (≈ 2.65 µM)	0.03 (≈ 0.0795 µM)	0.25 (≈ 0.663 µM)	8 (≈ 21.2 µM)	4 (≈ 10.6 µM)	16 (≈ 42.4 µM)	2 (≈ 5.3 µM)
C/C(=N\OC(Cn1ccnc1)c1ccc(F)cc1F)c1ccccc1F.Cl (stereo not given)	16	32	–	–	–	–	–	–	–	–	–	–	–	–
C/C(=N\OC(Cn1ccnc1)c1ccc(F)cc1F)c1ccc(F)cc1F (stereo not given)	8 (≈ 21.2 µM)	32 (≈ 84.8 µM)	8 (≈ 21.2 µM)	32 (≈ 84.8 µM)	2 (≈ 5.3 µM)	32 (≈ 84.8 µM)	16 (≈ 42.4 µM)	2 (≈ 5.3 µM)	0.03 (≈ 0.0795 µM)	1 (≈ 2.65 µM)	16 (≈ 42.4 µM)	16 (≈ 42.4 µM)	16 (≈ 42.4 µM)	4 (≈ 10.6 µM)
OC(Cn1cncn1)(Cn1cncn1)c1ccc(F)cc1F [FLUCONAZOLE]	> 128	0.12 (≈ 0.392 µM)	0.5 (≈ 1.63 µM)	> 128	0.5 (≈ 1.63 µM)	> 128	> 128	> 128	2 (≈ 6.53 µM)	0.5 (≈ 1.63 µM)	> 128	> 128	> 128	> 128
Fc1ccc(C(Cn2ccnc2)O/N=C/c2ccc(OCCN3CCOCC3)cc2)c(F)c1 (stereo not given)	64 (≈ 140 µM)	64 (≈ 140 µM)	8 (≈ 17.5 µM)	64 (≈ 140 µM)	0.25 (≈ 0.548 µM)	4 (≈ 8.76 µM)	64 (≈ 140 µM)	8 (≈ 17.5 µM)	2 (≈ 4.38 µM)	> 128	64 (≈ 140 µM)	64 (≈ 140 µM)	16 (≈ 35 µM)	> 128
Clc1ccc(C(Cn2ccnc2)O/N=C/c2ccc(OCCN3CCOCC3)cc2)c(Cl)c1 (stereo not given)	2 (≈ 4.09 µM)	2 (≈ 4.09 µM)	2 (≈ 4.09 µM)	8 (≈ 16.3 µM)	0.25 (≈ 0.511 µM)	16 (≈ 32.7 µM)	8 (≈ 16.3 µM)	8 (≈ 16.3 µM)	1 (≈ 2.04 µM)	4 (≈ 8.17 µM)	8 (≈ 16.3 µM)	2 (≈ 4.09 µM)	16 (≈ 32.7 µM)	8 (≈ 16.3 µM)
C/C(=N\OC(Cn1ccnc1)c1ccc(Cl)cc1Cl)c1ccc(OCCN2CCOCC2)cc1 (stereo not given)	32 (≈ 63.6 µM)	1 (≈ 1.99 µM)	2 (≈ 3.97 µM)	8 (≈ 15.9 µM)	0.004 (≈ 0.00795 µM)	8 (≈ 15.9 µM)	32 (≈ 63.6 µM)	8 (≈ 15.9 µM)	0.06 (≈ 0.119 µM)	4 (≈ 7.95 µM)	32 (≈ 63.6 µM)	32 (≈ 63.6 µM)	16 (≈ 31.8 µM)	8 (≈ 15.9 µM)
Clc1ccc(/C(Cn2ccnc2)=N/OC(Cn2ccnc2)c2ccc(Cl)cc2Cl)c(Cl)c1 (stereo not given)	128 (≈ 251 µM)	32 (≈ 62.8 µM)	–	–	–	–	–	–	–	–	–	–	–	–
Cl.Fc1ccc(/C=N/OC(Cn2ccnc2)c2ccc(F)cc2F)c(F)c1 (stereo not given)	16	16	–	–	–	–	–	–	–	–	–	–	–	–
CC/C(=N\OC(Cn1ccnc1)c1ccc(Cl)cc1Cl)c1ccc(Cl)cc1Cl (stereo not given)	> 128	16 (≈ 35 µM)	–	–	–	–	–	–	–	–	–	–	–	–

— ChEMBL document CHEMBL1136007, “Synthesis, antifungal activity, and molecular modeling studies of new inverted oxime ethers of oxiconazole” (2002)
